Reference: ChEMBL document CHEMBL4385611, “Difluoromethylene at the γ-Lactam α-Position Improves 11-Deoxy-8-aza-PGE1 Series EP4 Receptor Binding and Activity: 11-Deoxy-10,10-difluoro-8-aza-PGE1 Analog (KMN-159) as a Potent EP4 Agonist” (J Med Chem, 2019)
In brackets after ≈: the same amount, converted by molar mass.

Tests used:
[1] = Mutagenicity in Salmonella typhimurium TA1537 after 96 hrs in presence of rat liver S9 fraction by Ames test; type: toxicity, subcellular; conditions: salmonella enterica subsp. enterica serovar typhimurium, s9, 96 h
[2] = Chemical stability in PBS buffer at pH 7.4 assessed as compound recovery at 4 degC under autoclave condition; type: physicochemical
Method in brief: (§1)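 Compound solution in PBS, pH 7.4, held at 4 °C, tested as plain aqueous solution and after autoclaving. A separate sample was exposed to Co-60 gamma irradiation. Read-out is percent of compound recovered.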

[3] = Aqueous solubility of the compound in pH 7.4 phosphate-buffered saline at 200 uM after 24 hrs by shake-flask method; type: physicochemical
CHO-K1 = assay: Clastogenic activity in CHOK1 cells after 4 hrs in presence of S9 fraction by micronucleus assay; type: toxicity, cell-based, Cricetulus griseus; conditions: chinese hamster, s9, 4 h
[4] = Half-life in human hepatocytes at 0.1 uM by HPLC-MS/MS analysis; type: ADME, cell-based, Hepatocyte
[5] = Apparent permeability across basolateral to apical side in human Caco2 cells assessed as drug recovery at 5 uM after 120 mins by LC-MS/MS analysis; type: ADME, cell-based; conditions: Caco-2, read-out: Drug recovery
[6] = Efflux ratio of apparent permeability from basolateral to apical side over apical to basolateral side in human Caco2 cells at 5 uM after 120 mins by LC-MS/MS analysis; type: ADME, cell-based; conditions: Caco-2
[7] = n-Octanol-PBS buffer partition coefficient, log D of the compound at 100 uM at pH 7.4 after 1 hr by LC-MS/MS analysis; type: physicochemical
[8] = Mutagenicity in Salmonella typhimurium TA98 after 96 hrs in absence of rat liver S9 fraction by Ames test; type: toxicity; conditions: salmonella enterica subsp. enterica serovar typhimurium, s9, 96 h
[9] = Mutagenicity in Salmonella typhimurium TA1535 after 96 hrs in presence of rat liver S9 fraction by Ames test; type: toxicity, subcellular; conditions: salmonella enterica subsp. enterica serovar typhimurium, s9, 96 h
Cytochrome P450 2C9 = Cytochrome P450 2C9 (Homo sapiens, UniProt P11712); assay: Inhibition of CYP2C9 in human liver microsomes using diclofenac as substrate at uM after 10 mins by HPLC-MS/MS analysis; type: ADME
Cytochrome P450 2C9, sequence (P11712 whole entry): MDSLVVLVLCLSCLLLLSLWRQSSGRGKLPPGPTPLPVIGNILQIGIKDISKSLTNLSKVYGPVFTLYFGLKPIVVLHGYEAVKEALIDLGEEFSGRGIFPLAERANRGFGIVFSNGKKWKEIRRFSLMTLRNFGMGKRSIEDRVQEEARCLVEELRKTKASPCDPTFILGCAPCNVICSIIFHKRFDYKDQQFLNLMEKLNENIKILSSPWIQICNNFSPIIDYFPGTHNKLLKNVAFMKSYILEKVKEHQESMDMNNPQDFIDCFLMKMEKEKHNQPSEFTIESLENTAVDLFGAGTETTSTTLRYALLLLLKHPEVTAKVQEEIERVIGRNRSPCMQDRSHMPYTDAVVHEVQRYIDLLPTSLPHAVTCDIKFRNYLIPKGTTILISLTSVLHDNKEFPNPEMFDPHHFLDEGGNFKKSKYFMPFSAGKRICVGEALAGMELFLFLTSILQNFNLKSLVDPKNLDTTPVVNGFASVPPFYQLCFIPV

[10] = Mutagenicity in Salmonella typhimurium TA100 after 96 hrs in presence of rat liver S9 fraction by Ames test; type: toxicity, subcellular; conditions: salmonella enterica subsp. enterica serovar typhimurium, s9, 96 h
[11] = target: T1, Prostaglandin E2 receptor EP4 subtype (Homo sapiens, UniProt P35408); assay: Displacement of [3H]PGE2 from human recombinant EP4 receptor expressed in HEK293 cell membranes after 120 mins by liquid scintillation counting method
T1 sequence (P35408 whole entry): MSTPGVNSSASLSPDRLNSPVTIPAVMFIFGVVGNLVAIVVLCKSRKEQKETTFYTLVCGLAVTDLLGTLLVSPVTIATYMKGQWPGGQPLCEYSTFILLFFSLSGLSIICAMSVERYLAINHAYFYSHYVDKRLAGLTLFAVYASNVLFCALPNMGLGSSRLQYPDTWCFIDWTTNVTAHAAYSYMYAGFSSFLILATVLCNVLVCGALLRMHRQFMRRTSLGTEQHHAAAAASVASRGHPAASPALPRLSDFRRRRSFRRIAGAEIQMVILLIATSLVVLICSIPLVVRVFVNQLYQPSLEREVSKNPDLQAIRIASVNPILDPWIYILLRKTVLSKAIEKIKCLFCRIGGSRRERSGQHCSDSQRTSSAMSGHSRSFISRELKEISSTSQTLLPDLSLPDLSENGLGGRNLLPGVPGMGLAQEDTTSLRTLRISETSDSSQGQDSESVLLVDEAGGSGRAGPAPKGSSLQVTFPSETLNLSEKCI

Homo sapiens = organism: Homo sapiens; assay: Selectivity ratio of Ki for displacement of [3H]PGE2 from human recombinant EP2 receptor expressed in HEK293 cell membranes to Ki for displacement of [3H]PGE2 from human recombinant EP4 receptor expressed in HEK293 cell membranes
[12] = Protein binding in human plasma at 10 uM after 4 hrs by HPLC-MS/MS-based equilibrium dialysis method; type: ADME, cell-free; conditions: read-out: PPB (converted)
Cytochrome P450 2C8 = target: T2, Cytochrome P450 2C8 (Homo sapiens, UniProt P10632); assay: Inhibition of CYP2C8 in human liver microsomes using paclitaxel as substrate at 10 uM after 10 mins by HPLC-MS/MS analysis; type: ADME
T2 sequence (P10632 whole entry): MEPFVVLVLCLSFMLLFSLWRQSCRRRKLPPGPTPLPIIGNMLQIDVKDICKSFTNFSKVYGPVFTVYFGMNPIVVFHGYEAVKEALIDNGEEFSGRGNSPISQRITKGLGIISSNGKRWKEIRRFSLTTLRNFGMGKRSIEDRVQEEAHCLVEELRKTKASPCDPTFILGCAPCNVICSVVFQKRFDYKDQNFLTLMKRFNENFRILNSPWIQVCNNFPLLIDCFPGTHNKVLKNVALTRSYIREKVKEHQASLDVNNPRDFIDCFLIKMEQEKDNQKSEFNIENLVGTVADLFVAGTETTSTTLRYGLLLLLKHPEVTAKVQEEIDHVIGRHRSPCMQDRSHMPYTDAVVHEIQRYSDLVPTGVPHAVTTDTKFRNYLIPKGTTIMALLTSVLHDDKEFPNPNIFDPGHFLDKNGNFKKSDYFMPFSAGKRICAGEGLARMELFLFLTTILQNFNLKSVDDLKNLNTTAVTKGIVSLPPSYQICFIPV

[13] = Half-life in human blood at 1 uM by HPLC-MS/MS analysis; type: ADME, tissue-based
[14] = Apparent permeability across apical to basolateral side in human Caco2 cells assessed as drug recovery at 5 uM after 120 mins by LC-MS/MS analysis; type: ADME, cell-based; conditions: Caco-2, read-out: Drug recovery
[15] = Mutagenicity in Salmonella typhimurium TA100 after 96 hrs in absence of rat liver S9 fraction by Ames test; type: toxicity; conditions: salmonella enterica subsp. enterica serovar typhimurium, s9, 96 h
[16] = Genotoxicity in Salmonella typhimurium TA100 at 0.6 to 100 uM after 96 hrs by photometry analysis; type: toxicity; conditions: salmonella enterica subsp. enterica serovar typhimurium
[17] = target: T1, Prostaglandin E2 receptor EP4 subtype; assay: Agonist activity at human EP4 receptor expressed in HEK293T/17 cells assessed as increase in GalphaS-mediated CREB activation measured after 6 to 24 hrs by SEAP reporter gene-based chemiluminescence assay; type: functional, cell-based
[18] = Chemical stability of the compound assessed as drug recovery under Co-60 gamma irradiation condition; type: physicochemical; method in brief: as §1
[19] = Intrinsic clearance in human liver microsomes at 0.1 uM by HPLC-MS/MS analysis; type: ADME, Microsome; conditions: read-out: CLH
[20] = Genotoxicity in Salmonella typhimurium TA1537 at 0.6 to 100 uM after 96 hrs by photometry analysis; type: toxicity; conditions: salmonella enterica subsp. enterica serovar typhimurium
[21] = Mutagenicity in Salmonella typhimurium TA1537 after 96 hrs in absence of rat liver S9 fraction by Ames test; type: toxicity; conditions: salmonella enterica subsp. enterica serovar typhimurium, s9, 96 h
[22] = Apparent permeability across apical to basolateral side in human Caco2 cells at 5 uM after 120 mins by LC-MS/MS analysis; type: ADME, cell-based; conditions: Caco-2
Cytochrome P450 3A = Cytochrome P450 3A (Homo sapiens, UniProt P08684+P20815+Q9HB55+P24462); assay: Inhibition of CYP3A in human liver microsomes using testosterone as substrate at 10 uM after 10 mins by HPLC-MS/MS analysis; type: ADME
[23] = target: T3, Prostaglandin E2 receptor EP2 subtype (Homo sapiens, UniProt P43116); assay: Agonist activity at human EP2 receptor expressed in HEK293T/17 cells assessed as increase in GalphaS-mediated CREB activation measured after 6 to 24 hrs by SEAP reporter gene-based chemiluminescence assay; type: functional, cell-based
T3 sequence (P43116 whole entry): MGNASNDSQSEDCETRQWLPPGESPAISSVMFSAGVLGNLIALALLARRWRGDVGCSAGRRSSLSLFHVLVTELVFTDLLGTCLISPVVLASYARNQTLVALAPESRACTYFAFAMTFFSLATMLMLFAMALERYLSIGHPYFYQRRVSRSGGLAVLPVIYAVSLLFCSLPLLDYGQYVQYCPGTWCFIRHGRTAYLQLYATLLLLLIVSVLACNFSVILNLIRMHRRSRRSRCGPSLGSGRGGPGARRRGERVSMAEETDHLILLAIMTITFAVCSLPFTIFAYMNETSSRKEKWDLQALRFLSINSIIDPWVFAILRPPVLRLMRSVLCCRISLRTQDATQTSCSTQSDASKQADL

[24] = Chemical stability in PBS buffer at pH 7.4 assessed as compound recovery at 4 degC; type: physicochemical; method in brief: as §1
[25] = Half-life in human plasma at 1 uM by HPLC-MS/MS analysis; type: ADME, cell-free
[26] = Genotoxicity in Salmonella typhimurium TA1535 at 0.6 to 100 uM after 96 hrs by photometry analysis; type: toxicity; conditions: salmonella enterica subsp. enterica serovar typhimurium
[27] = Mutagenicity in Salmonella typhimurium TA98 after 96 hrs in presence of rat liver S9 fraction by Ames test; type: toxicity, subcellular; conditions: salmonella enterica subsp. enterica serovar typhimurium, s9, 96 h
[28] = target: Voltage-gated inwardly rectifying potassium channel KCNH2 (Homo sapiens, UniProt Q12809); assay: Inhibition of human ERG expressed in CHOK1 cells assessed as reduction in tail current amplitude by automated patch-clamp method; type: cell-based
Voltage-gated inwardly rectifying potassium channel KCNH2, sequence (Q12809 whole entry): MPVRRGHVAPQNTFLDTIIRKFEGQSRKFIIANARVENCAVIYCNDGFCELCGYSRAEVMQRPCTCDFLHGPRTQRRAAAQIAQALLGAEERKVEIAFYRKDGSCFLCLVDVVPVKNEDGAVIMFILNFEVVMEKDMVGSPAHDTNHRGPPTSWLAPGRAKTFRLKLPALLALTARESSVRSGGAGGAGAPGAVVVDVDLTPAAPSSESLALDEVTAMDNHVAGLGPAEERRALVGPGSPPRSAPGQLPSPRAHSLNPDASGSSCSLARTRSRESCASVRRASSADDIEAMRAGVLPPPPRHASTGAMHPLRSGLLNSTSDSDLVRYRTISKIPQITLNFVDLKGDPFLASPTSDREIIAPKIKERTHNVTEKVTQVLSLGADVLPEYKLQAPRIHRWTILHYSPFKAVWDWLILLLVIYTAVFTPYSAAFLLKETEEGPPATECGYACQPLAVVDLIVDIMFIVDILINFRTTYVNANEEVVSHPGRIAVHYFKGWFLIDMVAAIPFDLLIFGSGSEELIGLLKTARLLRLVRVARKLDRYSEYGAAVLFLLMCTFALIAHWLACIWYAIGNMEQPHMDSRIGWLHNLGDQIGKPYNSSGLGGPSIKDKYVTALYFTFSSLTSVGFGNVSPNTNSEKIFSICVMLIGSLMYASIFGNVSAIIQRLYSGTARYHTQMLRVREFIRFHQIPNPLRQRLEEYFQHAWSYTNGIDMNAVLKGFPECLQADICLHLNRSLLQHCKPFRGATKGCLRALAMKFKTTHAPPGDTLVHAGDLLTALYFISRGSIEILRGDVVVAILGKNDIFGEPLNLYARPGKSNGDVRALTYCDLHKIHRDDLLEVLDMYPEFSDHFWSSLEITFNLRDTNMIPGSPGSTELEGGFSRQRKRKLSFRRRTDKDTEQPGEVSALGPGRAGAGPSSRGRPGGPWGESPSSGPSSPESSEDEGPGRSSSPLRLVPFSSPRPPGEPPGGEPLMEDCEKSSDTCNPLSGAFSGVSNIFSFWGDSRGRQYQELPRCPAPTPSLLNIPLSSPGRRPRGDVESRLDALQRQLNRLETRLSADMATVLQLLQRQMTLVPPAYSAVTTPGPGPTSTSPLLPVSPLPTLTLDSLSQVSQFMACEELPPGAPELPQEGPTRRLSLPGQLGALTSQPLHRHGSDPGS

[29] = target: T3, Prostaglandin E2 receptor EP2 subtype; assay: Displacement of [3H]PGE2 from human recombinant EP2 receptor expressed in HEK293 cell membranes after 120 mins by liquid scintillation counting method

| SMILES | Activity [1] | solubility thermodynamic at 24 h, 200 µM [3] [µM] | Activity (CHO-K1) | half-life at 0.1 µM [4] [h] | recovery at 2 h, 5 µM [5] [%] | efflux ratio at 2 h, 5 µM [6] | logD at 1 h, 100 µM [7] | Activity [8] | Activity [9] | inhibition (INH) (Cytochrome P450 2C9) | Activity [10] | Ki [11] [µM] | Ratio Ki (Homo sapiens) | fraction unbound at 4 h, 10 µM [12] | inhibition (INH) (Cytochrome P450 2C8) | half-life at 1 µM [13] [h] | recovery at 2 h, 5 µM [14] [%] | Activity [15] | Activity [16] | EC50 [17] [nM] | also measured |
| --- | --- | --- | --- | --- | --- | --- | --- | --- | --- | --- | --- | --- | --- | --- | --- | --- | --- | --- | --- | --- | --- |
| CCC#CC[C@H](C)[C@H](O)/C=C/[C@H]1CC(F)(F)C(=O)N1CCCCCCC(=O)O | Non-Toxic | 197 (≈ 78.7 µg/mL) | Non-Toxic | > 2 | 93 | 1.5 | 0.11 | Non-Toxic | Non-Toxic | Not Active | Non-Toxic | 0.000378 | > 5000 | 0.416 | Not Active | > 2 | 94 | Non-Toxic | Non-Toxic | 0.088 | Drug recovery [2]: 100%; Drug recovery [18]: 95%; microsomal CLint at 0.1 µM [19]: < 116 µL/min/mg; Activity [20]: Non-Toxic; Activity [21]: Non-Toxic; Papp A→B at 2 h, 5 µM [22]: 9.93 ×10⁻⁶ cm/s; inhibition (INH) (Cytochrome P450 3A): Not Active; EC50 [23]: 7.36 µM; Drug recovery [24]: 100%; half-life at 1 µM [25]: > 2 h; Activity [26]: Non-Toxic; Activity [27]: Non-Toxic; IC50 [28]: 25.9 µM; Ki [29]: 4.97 µM |
| CCC#CC[C@H](C)[C@H](O)/C=C/[C@H]1CCC(=O)N1CCCCCCC(=O)O | Non-Toxic | 192 (≈ 69.9 µg/mL) | Non-Toxic | > 2 | 97 | 1.6 | -0.07 | Non-Toxic | Non-Toxic | Not Active | Non-Toxic | 0.00235 | > 5000 | 0.558 | Not Active | > 2 | 103 | Non-Toxic | Non-Toxic | 0.476 | microsomal CLint at 0.1 µM [19]: < 116 µL/min/mg; Activity [20]: Non-Toxic; Activity [21]: Non-Toxic; Papp A→B at 2 h, 5 µM [22]: 6.38 ×10⁻⁶ cm/s; inhibition (INH) (Cytochrome P450 3A): Not Active; EC50 [23]: > 10 µM; half-life at 1 µM [25]: 1.93 h; Activity [26]: Non-Toxic; Activity [27]: Non-Toxic; IC50 [28]: 29 µM; Ki [29]: 12.2 µM |
